The species entered for data set [1] is Bos taurus. Description: Binding affinity to bovine opsin assessed as rate constant preincubated for 30 mins followed by […] addition and measured after 30 mins by UV-visible spectra method. Conditions: time 60.0 min. In short, it runs like this: (§1)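 Opsin from bovine rod outer segments diluted to ~20-25 μM in PBS with 1% N-dodecyl-β-maltoside. Bleached with 532 nm green light, then pre-incubated with compound for 30 min at room temperature. 9-cis-retinal added, equimolar to opsin. Isorhodopsin formation read at 485 nm over 0–29 min. One-phase association fit gives the pseudo-first-order k, compared with DMSO vehicle. At least three repeats.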

The subject of data set [2] is HepG2. Put plainly: Cytotoxicity against human HepG2 cells assessed as reduction in cell viability at 25 uM measured after 24 hrs by Cell-titre blue assay. The class given is toxicity, cell-based. Conditions: hepg2, 24 h. In short, it runs like this: (§2)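 HepG2 (DMEM) or ARPE-19 (DMEM/F12) cells seeded at 1 × 10⁴ per well. Next day given medium with 2% FBS and 1 g/L glucose containing 25 μM compound, for 24 h at 37 °C. CellTiter Blue then added for 4 h; fluorescence read at 560/590 nm. Viability expressed as % of DMSO-treated cells; at least three independent measurements.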

For data set [3], the system named is U2OS. Description: Effect on His-tagged human P23H rhodopsin expressed in U2OS cells assessed as increase localization of P23H rhodopsin using […] as substrate at 17 uM incubated for overnight and measured by immunofluorescence microscopy analysis. The class given is cell-based. The settings on record: time 12.0 hrs. In short, it runs like this: (§3)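 U2OS cells stably carrying C-terminal His-tagged human P23H rhodopsin, grown on polylysine coverslips. Incubated overnight in the dark with 1 μg/mL tetracycline plus compound at 17 or 20 μM (DMSO ≤0.1%); 9-cis-retinal at 5 μM serves as control. Cells fixed in 4% PFA. Surface rhodopsin stained with RetP1 before permeabilisation, total rhodopsin with anti-His after 0.1% Triton. Epifluorescence imaging, 3 independent experiments.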

The subject of data set [4] is U2OS. Description: Effect on His-tagged human P23H rhodopsin expressed in U2OS cells assessed as increase localization of P23H rhodopsin using […] as substrate at 17 to 20 uM incubated for overnight and measured by immunofluorescence microscopy analysis. The class given is functional, cell-based. The settings on record: dose 17-20 µM, time 12.0 hrs. The method in brief: as §3

Data set [5] has as its target Rhodopsin (Bos taurus) (UniProt P02699). Description: Binding affinity to bovine rhodopsin assessed as rate constant preincubated for 30 mins followed by […] addition and measured after 30 mins by UV-visible spectra method. The settings on record: time 60.0 min. The method in brief:
as §1

The subject of data set [6] is ARPE-19. Description: Cytotoxicity against human ARPE-19 cells assessed as reduction in cell viability at 25 uM measured after 24 hrs by Cell-titre blue assay. It counts as toxicity, cell-based. The settings on record: arpe-19, 24 h. The method in brief:
as §2

Data set [7] is described as follows: Half life of compound. The class given is physicochemical.

The source of these data is ChEMBL document CHEMBL5038610, “Ligand-based rational design, synthesis and evaluation of novel potential chemical chaperones for opsin” (Eur J Med Chem, 2021).

Active and inactive are the calls of the source.

Rhodopsin (Bos taurus), sequence (P02699 whole entry): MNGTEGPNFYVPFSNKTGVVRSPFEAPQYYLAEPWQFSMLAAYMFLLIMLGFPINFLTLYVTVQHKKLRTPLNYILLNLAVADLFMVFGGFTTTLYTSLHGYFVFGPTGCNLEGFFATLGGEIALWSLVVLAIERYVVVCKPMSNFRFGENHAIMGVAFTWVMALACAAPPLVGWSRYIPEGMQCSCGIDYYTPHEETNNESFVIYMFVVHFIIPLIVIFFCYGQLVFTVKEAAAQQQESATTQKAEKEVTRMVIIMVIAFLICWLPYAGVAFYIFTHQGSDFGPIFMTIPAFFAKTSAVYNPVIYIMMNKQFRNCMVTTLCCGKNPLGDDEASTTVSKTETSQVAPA

As for `CC1=C(CNc2ccc(C#N)cc2)C(C)(C)CCC1`, the K in data set [1] was determined as 0.31 min⁻¹. For the same compound, the Activity in data set [2] is reported as 25%. Moreover, the result in data set [3] was Active.
On to `C=C(C(=O)Nc1ccc(NC(=O)c2c(C)cccc2C)cc1)C(F)(F)F`, for which, in data set [4], the result was Active.
The same measure, in the same setting: as for `CC1=C(/C=C/C(=O)N2CCC(NC=O)CC2)C(C)(C)CCC1`, the entry is “Active”.
On the same count and under the same terms, as for `C=CC(=O)Nc1ccc(NC(=O)c2c(C)cccc2C)cc1`, the entry is “Active”.
In the case of `O=Cc1ccc(COC(=O)c2cc(C(F)(F)F)cc(C(F)(F)F)c2)cc1`, in data set [5], the K amounted to 0.44 min⁻¹. In addition, the Activity entry in data set [6] and in data set [2] was “Non-Toxic” throughout. Moreover, in data set [3], the result was Active.
For orientation: half-life means the time needed for the level to fall by half in the phase considered. A low value points to rapid decline. Compound `CC(=O)/C=C/C1=C(C)CCCC1(C)C` [BETA-IONONE] showed a half-life in data set [7] of 3.6 min. Further, the K in data set [1] is 0.2 min⁻¹. In addition, the Activity entry in data set [6] and in data set [2] was “Non-Toxic” throughout.
In the case of `O=Cc1ccc(N2CCN(C(=O)c3cc(C(F)(F)F)cc(C(F)(F)F)c3)CC2)cc1`, in data set [4], the result was Active. Besides, the K in data set [1] was determined as 0.41 min⁻¹. Moreover, the Activity result in data set [6] and in data set [2] was “Non-Toxic” throughout.
In the case of `Cc1cccc(C)c1NC(=O)/C=C/c1ccc(C=O)cc1`, the outcome in data set [4] was Active. The Activity entry in data set [6] and in data set [2] was “Non-Toxic” in each case.
As to `CC1=C(/C=C/C(C)N2CCc3cc(C=O)ccc3C2)C(C)(C)CCC1` (stereo unspecified), the Activity result in data set [6] and in data set [2] was “Non-Toxic” in each case.
Regarding `CC1=C(/C=C/C(=O)N2CCC(C#N)CC2)C(C)(C)CCC1`, in data set [1], the K worked out at 0.63 min⁻¹. Moreover, the Activity in data set [2] worked out at 50%.
Take `O=C(O)c1ccc(COC(=O)c2cc(C(F)(F)F)cc(C(F)(F)F)c2)cc1`: the K in data set [5] is 0.62 min⁻¹. Also, the Activity result in data set [6] and in data set [2] was “Non-Toxic” each time. Moreover, the outcome in data set [3] was Active.
For the compound `Cc1cccc(C)c1-c1ccc(CNc2ccc(C(N)=O)cc2)o1`, the K in data set [1] is 0.61 min⁻¹.
`Cc1cccc(C)c1C(=O)N1CCN(c2ccc(C(=O)O)cc2)CC1`: the outcome in data set [4] was Active.
With `CC1=C(CNc2ccc(C(N)=O)cc2)C(C)(C)CCC1`, in data set [4], the result was Active. In addition, the K in data set [1] was 0.59 min⁻¹.
Regarding `O=Cc1ccc(C(=O)N2CCN(c3cc(C(F)(F)F)cc(C(F)(F)F)c3)CC2)cc1`, the result in data set [4] was Active. Besides, the K in data set [1] was 0.64 min⁻¹. The Activity entry in data set [6] and in data set [2] was “Non-Toxic” in each case.
Turning to `Cc1cccc(C)c1N1CCN(C(=O)c2ccc(C(N)=O)cc2)CC1`, the Activity result in data set [6] and in data set [2] was “Non-Toxic” throughout.
For the compound `Cc1cccc(C)c1/C=C/C(=O)NCc1ccc(C(=O)O)cc1`, in data set [4], the outcome was Active.
Regarding `Cc1cccc(C)c1N1CCN(C(=O)c2ccc(C#N)cc2)CC1`, in data set [4], the outcome was Active.
Turning to `C=CC(=O)Nc1ccc(NC(=O)c2cc(C(F)(F)F)cc(C(F)(F)F)c2)cc1`, in data set [4], the outcome was Active.
As for `NC(=O)c1ccc(N2CCN(C(=O)c3cc(C(F)(F)F)cc(C(F)(F)F)c3)CC2)cc1`, in data set [4], the outcome was Active. The K in data set [1] was found to be 0.62 min⁻¹. Moreover, the Activity result in data set [6] and in data set [2] was “Non-Toxic” each time.
For the compound `C=CC(=O)Nc1ccc(CNC(=O)c2c(C)cccc2C)cc1`, the K in data set [1] came to 0.62 min⁻¹. For the same compound, the Activity entry in data set [6] and in data set [2] was “Non-Toxic” in each case.
`CC1=C(/C=C/C(=O)N2CCC(C(N)=O)CC2)C(C)(C)CCC1`: the result in data set [4] was Active.
Turning to `CC1=C(CNc2ccc(C(=O)O)cc2)C(C)(C)CCC1`, the outcome in data set [4] was Active.
